Converted amounts (≈) assume the structure as drawn.
Experiments:
Streptococcus mutans [1] = assay: Antibacterial activity against Streptococcus mutans ATCC 25175 after 48 hrs by broth microdilution method; format: functional; conditions: ATCC 25175, 48 h
Porphyromonas gingivalis = assay: Antibacterial activity against Porphyromonas gingivalis ATCC 33277 after 48 hrs by broth microdilution method; format: functional; conditions: ATCC 33277, 48 h
Outline: (§1)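 Broth microdilution MIC for obligate anaerobes, run in their growth media (Wilkins–Chalgren for F. nucleatum and P. intermedia; supplemented Todd Hewitt broth for P. gingivalis). Inoculum suspended in Brucella broth, final 5 × 10^6 cfu/ml. Twofold dilutions, final 0.12–128 µg/ml. Incubated anaerobically (90% N2/5% H2/5% CO2) at 37 °C for 48 h; MIC is the lowest concentration without turbidity.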

Streptococcus mutans [2] = assay: Antibacterial activity against Streptococcus mutans ATCC 25175 assessed as inhibition of biofilm formation after 18 hrs; format: functional
Outline: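 Single-species S. mutans biofilm grown in flat-bottom polystyrene wells, BHI with 2% sucrose, 6 × 10^7 cfu/ml final, compound twofold 0.12–128 µg/ml, 18 h at 37 °C in 5% CO2. Wells rinsed with PBS pH 7.2, methanol-fixed, stained with 0.1% crystal violet, eluted in 95% ethanol, A595 read. % inhibition relative to untreated control; MBIC50 is the lowest concentration giving ≥50% inhibition.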

Fusobacterium nucleatum = assay: Antibacterial activity against Fusobacterium nucleatum ATCC 10953 after 48 hrs by broth microdilution method; format: functional; conditions: ATCC 10953, 48 h; outline: as §1
Actinomyces viscosus [3] = assay: Antibacterial activity against Actinomyces viscosus ATCC 15987 after 48 hrs by broth microdilution method; format: functional; conditions: ATCC 15987, 48 h
Prevotella intermedia = assay: Antibacterial activity against Prevotella intermedia ATCC 25611 after 48 hrs by broth microdilution method; format: functional; conditions: ATCC 25611, 48 h; outline: as §1
Streptococcus mutans [4] = assay: Antibacterial activity against Streptococcus mutans ATCC 25175 after 24 hrs by broth microdilution method; conditions: ATCC 25175, 24 h
Streptococcus sanguinis [5] = assay: Antibacterial activity against Streptococcus sanguinis ATCC 10556 after 24 hrs by broth microdilution method; conditions: ATCC 10556, 24 h
Streptococcus sanguinis [6] = assay: Antibacterial activity against Streptococcus sanguinis ATCC 10556 after 48 hrs by broth microdilution method; format: functional; conditions: ATCC 10556, 48 h
Actinomyces viscosus [7] = assay: Antibacterial activity against Actinomyces viscosus ATCC 15987 after 24 hrs by broth microdilution method; conditions: ATCC 15987, 24 h
Streptococcus mutans [8] = assay: Ratio of compound MBIC50 to bakuchiol MBIC50 for Streptococcus mutans ATCC 25175; format: functional
Outline: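 MBIC50 from crystal-violet S. mutans biofilm assay (BHI + 2% sucrose, 18 h, 37 °C, 5% CO2, A595 read) for each compound, divided by the bakuchiol MBIC50 from the same assay.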

Structure (SMILES): CC(C)=CCC[C@](C)(/C=C/c1ccc(O)cc1)/C=C/c1ccc(F)cc1
- MBC (Streptococcus mutans [1]): 4 µg/mL (≈ 11.4 µM)
- MBC (Porphyromonas gingivalis): 4 µg/mL (≈ 11.4 µM)
- MIC (Porphyromonas gingivalis): 2 µg/mL (≈ 5.71 µM)
- MBIC50 (Streptococcus mutans [2]): 8 µg/mL
- MBC (Fusobacterium nucleatum): > 128 µg/mL
- MIC (Fusobacterium nucleatum): > 128 µg/mL
- MBC (Actinomyces viscosus [3]): 8 µg/mL (≈ 22.8 µM)
- MBC (Prevotella intermedia): 4 µg/mL (≈ 11.4 µM)
- MIC (Prevotella intermedia): 2 µg/mL (≈ 5.71 µM)
- MIC (Streptococcus mutans [4]): 4 µg/mL (≈ 11.4 µM)
- MIC (Streptococcus sanguinis [5]): 4 µg/mL (≈ 11.4 µM)
- MBC (Streptococcus sanguinis [6]): 8 µg/mL (≈ 22.8 µM)
- MIC (Actinomyces viscosus [7]): 4 µg/mL (≈ 11.4 µM)
- Ratio (Streptococcus mutans [8]): 2
